According to PMC3115441 (Chemical biology & drug design, 2011):
“Also recorded” adds a separate entry of the source.

Key:
mice = experiment: Acute toxicity, minimal motor impairment; format: in vivo; conditions: for TOX (30) N/F, animals toxic over tested: 30 mg/kg
[1] = target: Norepinephrine Transporter (NET) (Homo sapiens, UniProt P23975); experiment: NIMH-PDSP radioligand binding, NET
MES-induced seizures [2] = experiment: Maximal electroshock; format: in vivo, mice; conditions: for MES (30) N/F, animals active over tested: 30 mg/kg i.p.; for MES (100) N/F, animals active over tested: 100 mg/kg i.p.; for MES (300) N/F, animals active over tested: 300 mg/kg i.p.
Outline: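 Mice received test compound i.p. at 30, 100 or 300 mg/kg in 0.01 ml/g and were tested at various intervals after dosing. Corneal electrodes primed with 0.5% tetracaine HCl electrolyte delivered 60 Hz alternating current, 50 mA, for 0.2 s. An animal counted as protected when the hindlimb tonic extensor component was abolished. Results are scored as animals protected over tested.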

[3] = target: μ- opioid receptors (MOR) (Homo sapiens, UniProt P35372); experiment: NIMH-PDSP radioligand binding, MOR
rats = experiment: Acute toxicity, minimal motor impairment in rats; format: in vivo; conditions: 30 mg/kg
MES-induced seizures [4] = experiment: Anticonvulsant protection test in rats; format: in vivo; conditions: 30 mg/kg
Outline: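 Rats were dosed orally at 30 mg/kg in 0.04 ml/10 g. Corneal electrodes primed with 0.5% tetracaine HCl electrolyte delivered 60 Hz alternating current, 150 mA, for 0.2 s. Protection meant abolition of the hindlimb tonic extensor component of the seizure.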

[5] = target: κ- opioid receptors (KOR) (Rattus norvegicus, UniProt P34975); experiment: NIMH-PDSP radioligand binding, KOR
[6] = tested on: PCP site of the NMDA receptor complex; experiment: [3H]; format: binding, rat
Outline: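 Washed rat forebrain homogenate (30 ug/mL protein) in 10 mM HEPES, pH 7.4, with 1 nM (+)-[3H]MK-801, 100 uM glutamate, 30 uM glycine and varied competitor concentrations. Nonspecific binding was set with 30 uM (+)-MK-801. Incubation ran 2 h at room temperature, then vacuum filtration onto GF/B filters, three buffer washes and scintillation counting.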

[7] = tested on: Metrazol-induced clonic seizures; experiment: Subcutaneous Metrazol seizure threshold test; format: in vivo, mice; conditions: for scMET (30) N/F, animals active over tested: 30 mg/kg; for scMET (100) N/F, animals active over tested: 100 mg/kg
[8] = target: Dopamine Transporter (DAT) (Homo sapiens, UniProt Q01959); experiment: NIMH-PDSP radioligand binding, DAT
Dopamine 2 (D2) = Dopamine 2 (D2) (Homo sapiens, UniProt P14416); experiment: NIMH-PDSP radioligand binding, D2
Sigma1 = Sigma1 (Rattus norvegicus, UniProt Q9R0C9); experiment: NIMH-PDSP radioligand binding, Sigma-1
Dopamine 1 (D1) = Dopamine 1 (D1) (Homo sapiens, UniProt P21728); experiment: NIMH-PDSP radioligand binding, D1
Serotonin 2A (5-HT2A) = Serotonin 2A (5-HT2A) (Homo sapiens, UniProt P28223); experiment: NIMH-PDSP radioligand binding, 5-HT2A
Sigma2 = target: T1, Sigma2 (Rattus norvegicus, UniProt Q5U3Y7); experiment: NIMH-PDSP radioligand binding, Sigma-2
T1 sequence (Q5U3Y7 1-176): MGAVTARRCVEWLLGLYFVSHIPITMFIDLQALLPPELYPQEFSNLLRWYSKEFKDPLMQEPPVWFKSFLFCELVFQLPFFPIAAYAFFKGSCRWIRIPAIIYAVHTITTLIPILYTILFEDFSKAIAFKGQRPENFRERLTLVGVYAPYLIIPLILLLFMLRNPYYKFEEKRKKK

[9] = target: Serotonin Transporter (SERT) (Homo sapiens, UniProt P31645); experiment: NIMH-PDSP radioligand binding, SERT
6HZ = 6HZ test; format: in vivo; conditions: 50 mg/kg
MES-induced seizures [10] = conditions: literature statement, no reference given; cited from earlier work
[11] = tested on: PCP site of the NMDA receptor complex; conditions: ref [39], [40]; cited from earlier work

Chain of Sigma1 (Q9R0C9 whole entry): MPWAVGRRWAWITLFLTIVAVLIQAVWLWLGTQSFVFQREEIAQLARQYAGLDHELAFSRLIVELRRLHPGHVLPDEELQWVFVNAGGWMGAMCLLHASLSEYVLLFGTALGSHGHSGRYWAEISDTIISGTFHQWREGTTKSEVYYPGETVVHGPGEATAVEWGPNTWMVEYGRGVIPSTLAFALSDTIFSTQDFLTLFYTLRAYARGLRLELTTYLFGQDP
Chain of Dopamine 2 (D2) (P14416 whole entry): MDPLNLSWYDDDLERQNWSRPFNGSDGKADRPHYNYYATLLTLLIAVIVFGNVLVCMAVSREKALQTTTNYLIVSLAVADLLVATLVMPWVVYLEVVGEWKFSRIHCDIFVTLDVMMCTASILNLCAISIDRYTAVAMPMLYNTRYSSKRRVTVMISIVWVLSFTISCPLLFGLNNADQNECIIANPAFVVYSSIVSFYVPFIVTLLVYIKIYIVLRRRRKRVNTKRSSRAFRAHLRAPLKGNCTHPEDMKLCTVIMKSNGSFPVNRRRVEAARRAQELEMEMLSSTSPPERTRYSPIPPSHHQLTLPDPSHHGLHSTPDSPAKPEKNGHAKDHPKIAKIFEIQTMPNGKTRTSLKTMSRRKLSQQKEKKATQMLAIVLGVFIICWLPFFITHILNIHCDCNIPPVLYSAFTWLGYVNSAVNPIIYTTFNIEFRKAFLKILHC
Chain of κ- opioid receptors (KOR) (P34975 whole entry): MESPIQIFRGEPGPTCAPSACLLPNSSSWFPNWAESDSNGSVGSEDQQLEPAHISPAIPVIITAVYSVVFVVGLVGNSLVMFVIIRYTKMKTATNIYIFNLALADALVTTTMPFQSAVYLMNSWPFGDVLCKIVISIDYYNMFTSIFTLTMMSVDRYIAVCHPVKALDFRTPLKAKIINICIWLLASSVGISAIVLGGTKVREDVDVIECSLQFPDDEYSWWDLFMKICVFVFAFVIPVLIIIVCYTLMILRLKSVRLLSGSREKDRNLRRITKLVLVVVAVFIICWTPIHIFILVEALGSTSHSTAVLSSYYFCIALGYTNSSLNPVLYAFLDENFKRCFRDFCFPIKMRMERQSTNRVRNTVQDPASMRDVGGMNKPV
Chain of μ- opioid receptors (MOR) (P35372 whole entry): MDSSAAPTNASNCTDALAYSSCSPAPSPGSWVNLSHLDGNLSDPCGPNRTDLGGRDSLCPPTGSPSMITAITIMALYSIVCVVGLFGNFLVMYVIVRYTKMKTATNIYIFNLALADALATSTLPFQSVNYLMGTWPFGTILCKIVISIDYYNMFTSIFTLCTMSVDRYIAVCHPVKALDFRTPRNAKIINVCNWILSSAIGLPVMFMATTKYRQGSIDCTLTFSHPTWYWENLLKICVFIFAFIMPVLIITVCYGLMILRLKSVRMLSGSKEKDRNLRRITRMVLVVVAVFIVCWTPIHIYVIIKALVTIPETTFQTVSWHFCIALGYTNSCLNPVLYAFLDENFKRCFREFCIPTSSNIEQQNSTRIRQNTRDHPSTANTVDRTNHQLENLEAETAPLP
Chain of Norepinephrine Transporter (NET) (P23975 whole entry): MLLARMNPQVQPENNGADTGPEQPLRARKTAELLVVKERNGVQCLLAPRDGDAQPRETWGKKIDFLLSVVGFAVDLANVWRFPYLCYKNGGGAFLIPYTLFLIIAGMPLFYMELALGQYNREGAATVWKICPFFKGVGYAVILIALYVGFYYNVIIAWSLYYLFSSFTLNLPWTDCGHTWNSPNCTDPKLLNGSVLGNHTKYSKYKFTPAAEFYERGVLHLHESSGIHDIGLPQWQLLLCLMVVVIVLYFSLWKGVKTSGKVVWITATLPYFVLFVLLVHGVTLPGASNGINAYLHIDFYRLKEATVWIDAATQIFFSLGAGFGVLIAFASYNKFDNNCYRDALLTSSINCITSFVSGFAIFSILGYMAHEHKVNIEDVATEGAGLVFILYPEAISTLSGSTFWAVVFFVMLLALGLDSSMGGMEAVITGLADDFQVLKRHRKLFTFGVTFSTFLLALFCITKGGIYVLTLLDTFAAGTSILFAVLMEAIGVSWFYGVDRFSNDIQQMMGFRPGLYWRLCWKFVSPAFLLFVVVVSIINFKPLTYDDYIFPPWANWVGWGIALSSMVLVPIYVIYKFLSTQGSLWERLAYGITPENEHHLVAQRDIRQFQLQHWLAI
Chain of Serotonin Transporter (SERT) (P31645 whole entry): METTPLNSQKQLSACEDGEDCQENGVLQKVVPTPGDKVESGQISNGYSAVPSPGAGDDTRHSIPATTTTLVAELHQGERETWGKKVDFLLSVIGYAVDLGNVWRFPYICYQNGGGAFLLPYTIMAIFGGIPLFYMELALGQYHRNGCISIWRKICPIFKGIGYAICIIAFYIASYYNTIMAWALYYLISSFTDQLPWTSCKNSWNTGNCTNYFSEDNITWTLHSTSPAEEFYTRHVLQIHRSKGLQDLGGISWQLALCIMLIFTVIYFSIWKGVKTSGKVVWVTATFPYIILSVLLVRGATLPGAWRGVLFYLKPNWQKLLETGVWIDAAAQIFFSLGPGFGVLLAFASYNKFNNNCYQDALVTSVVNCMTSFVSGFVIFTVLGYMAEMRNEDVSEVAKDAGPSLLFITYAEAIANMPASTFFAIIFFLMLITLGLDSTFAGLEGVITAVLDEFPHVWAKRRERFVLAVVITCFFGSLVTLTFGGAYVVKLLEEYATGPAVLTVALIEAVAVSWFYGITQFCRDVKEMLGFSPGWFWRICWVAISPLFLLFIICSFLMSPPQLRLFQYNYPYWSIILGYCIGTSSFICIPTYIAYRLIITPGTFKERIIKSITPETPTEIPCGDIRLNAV
Chain of Serotonin 2A (5-HT2A) (P28223 whole entry): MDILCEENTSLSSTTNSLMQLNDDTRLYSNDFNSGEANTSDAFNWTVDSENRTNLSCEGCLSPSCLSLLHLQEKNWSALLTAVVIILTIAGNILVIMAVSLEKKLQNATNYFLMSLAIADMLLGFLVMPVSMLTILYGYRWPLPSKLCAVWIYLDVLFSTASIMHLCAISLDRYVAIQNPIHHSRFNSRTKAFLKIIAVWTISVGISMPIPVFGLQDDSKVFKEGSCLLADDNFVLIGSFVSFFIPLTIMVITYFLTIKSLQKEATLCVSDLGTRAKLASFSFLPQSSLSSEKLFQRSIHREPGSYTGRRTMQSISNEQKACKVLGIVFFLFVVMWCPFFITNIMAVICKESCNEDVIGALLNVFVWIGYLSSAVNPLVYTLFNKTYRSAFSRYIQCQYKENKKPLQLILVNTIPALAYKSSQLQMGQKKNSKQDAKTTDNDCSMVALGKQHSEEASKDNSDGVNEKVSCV
Chain of Dopamine Transporter (DAT) (Q01959 whole entry): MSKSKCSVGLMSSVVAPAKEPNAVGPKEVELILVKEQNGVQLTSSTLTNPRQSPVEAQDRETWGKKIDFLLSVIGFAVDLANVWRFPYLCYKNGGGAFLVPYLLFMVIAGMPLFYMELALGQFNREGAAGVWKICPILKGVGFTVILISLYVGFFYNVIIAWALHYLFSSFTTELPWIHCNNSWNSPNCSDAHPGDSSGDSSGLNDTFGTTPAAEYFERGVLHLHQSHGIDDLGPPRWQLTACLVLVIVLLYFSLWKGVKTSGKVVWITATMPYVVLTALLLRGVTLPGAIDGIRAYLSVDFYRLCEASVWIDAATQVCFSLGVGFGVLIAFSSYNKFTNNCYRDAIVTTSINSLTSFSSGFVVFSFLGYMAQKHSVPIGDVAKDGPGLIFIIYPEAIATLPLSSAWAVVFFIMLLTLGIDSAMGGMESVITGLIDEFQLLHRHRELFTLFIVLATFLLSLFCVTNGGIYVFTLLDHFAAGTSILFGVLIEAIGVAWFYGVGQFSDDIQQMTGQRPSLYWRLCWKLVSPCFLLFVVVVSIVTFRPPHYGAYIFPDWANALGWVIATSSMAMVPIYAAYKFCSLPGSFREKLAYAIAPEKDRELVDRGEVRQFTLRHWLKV
Chain of Dopamine 1 (D1) (P21728 whole entry): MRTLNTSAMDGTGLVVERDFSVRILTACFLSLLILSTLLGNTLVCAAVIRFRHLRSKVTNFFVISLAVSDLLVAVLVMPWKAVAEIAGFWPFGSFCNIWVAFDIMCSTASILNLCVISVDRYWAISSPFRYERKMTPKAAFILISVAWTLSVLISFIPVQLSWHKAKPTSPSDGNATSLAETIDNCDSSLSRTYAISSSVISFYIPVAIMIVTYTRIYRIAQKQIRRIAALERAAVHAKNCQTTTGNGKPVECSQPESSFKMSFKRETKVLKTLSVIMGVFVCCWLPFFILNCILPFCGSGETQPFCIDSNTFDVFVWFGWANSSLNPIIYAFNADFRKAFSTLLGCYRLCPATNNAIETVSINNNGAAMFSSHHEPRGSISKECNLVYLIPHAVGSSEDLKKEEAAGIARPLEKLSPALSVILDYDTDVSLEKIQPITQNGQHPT

Fc1ccc(C2(NCCN3CCOCC3)CC3CCC2C3)cc1 (centres unmarked) [Compound 5d, 2-(4-Fluorophenyl)-N-(2-morpholinoethyl)bicyclo [2.2.1]heptan-2-amine]
TOX comments (mice; 65 mg/kg, 0.25 h): Clonic seizures
TOX comments (mice; 100 mg/kg, 0.5 h): Clonic seizures
TOX comments (mice; 300 mg/kg, 0.5 h): Loss of righting reflex; also recorded: Death
TOX (30) N/F, animals toxic over tested (mice; rotorod, 0.5 h): 0/4
TOX (30) N/F, animals toxic over tested (mice; rotorod, 4.0 h): 0/2
TOX (65) N/F, animals toxic over tested (mice; rotorod, 65 mg/kg, 0.5 h): 0/4 0/4
TOX (65) N/F, animals toxic over tested (mice; rotorod, 65 mg/kg, 4.0 h): 0/4 0/4
TOX (100) N/F, animals toxic over tested (mice; rotorod, 100 mg/kg, 0.5 h): 1/8
TOX (100) N/F, animals toxic over tested (mice; rotorod, 100 mg/kg, 4.0 h): 0/4
TOX (300) N/F, animals toxic over tested (mice; rotorod, 300 mg/kg, 0.5 h): 4/4 /
Ki [1]: > 10 µM
MES (30) N/F, animals active over tested (MES-induced seizures [2]; 0.5 h): 0/1 0/1
MES (30) N/F, animals active over tested (MES-induced seizures [2]; 4.0 h): 0/1 0/1
MES (100) N/F, animals active over tested (MES-induced seizures [2]; 0.5 h): 2/3
MES (100) N/F, animals active over tested (MES-induced seizures [2]; 4.0 h): 0/3
MES (300) N/F, animals active over tested (MES-induced seizures [2]; 0.5 h): 1/1
MES (300) N/F, animals active over tested (MES-induced seizures [2]; 4.0 h): 0/0
MES neuroprotective activity (in words) (MES-induced seizures [2]; mouse, in vivo): displayed MES neuroprotective activity
Ki [3]: > 10 µM
toxicity in rats (in words) (rats): did not display any protection or toxicity
protection in rats (in words) (MES-induced seizures [4]): did not display any protection
Ki [5]: > 10 µM
affinity for NMDA (in words) [6]: did not exhibit significant affinity
scMET (30) N/F, animals active over tested ([7]; 0.5 h): 0/1 0/1
scMET (30) N/F, animals active over tested ([7]; 4.0 h): 0/1 0/1
scMET (100) N/F, animals active over tested ([7]; 0.5 h): 0/1 0/1
scMET (100) N/F, animals active over tested ([7]; 4.0 h): 0/1 0/1
Ki [8]: 6.48 µM
Ki (Dopamine 2 (D2)): > 10 µM
Ki (Sigma1): > 10 µM
Ki (Dopamine 1 (D1)): > 10 µM
Ki (Serotonin 2A (5-HT2A)): > 10 µM
Ki (Sigma2): > 10 µM
Ki [9]: > 10 µM
6HZ (50), animals active over tested (6HZ; 0.5 h): 1/4 1/4
6HZ (50), animals active over tested (6HZ; 4.0 h): 1/4 1/4

COc1ccc2c(c1)[C@]13CCCC[C@@H]1[C@H](C2)N(C)CC3 [DXM, dextromethorphan]
neuroprotective activity in the MES test (in words) (MES-induced seizures [10]): neuroprotective activity in the MES test
activity / affinity at NMDA (in words) [11]: low activity at NMDA
